The values below come from ChEMBL document CHEMBL5653631, “A Potent and Selective ULK1 Inhibitor Suppresses Autophagy and Sensitizes Cancer Cells to Nutrient Stress” (iScience, 2018).

For assay [1], the target named is PAS domain-containing serine/threonine-protein kinase (Homo sapiens) (UniProt Q96RG2). The assay is described as follows: Inhibition of human recombinant PASK at 500 nM related to control ULK1.
The target in assay [2] is T1, Myosin-IIIb (Homo sapiens) (UniProt Q8WXR4).
T1 sequence (whole entry): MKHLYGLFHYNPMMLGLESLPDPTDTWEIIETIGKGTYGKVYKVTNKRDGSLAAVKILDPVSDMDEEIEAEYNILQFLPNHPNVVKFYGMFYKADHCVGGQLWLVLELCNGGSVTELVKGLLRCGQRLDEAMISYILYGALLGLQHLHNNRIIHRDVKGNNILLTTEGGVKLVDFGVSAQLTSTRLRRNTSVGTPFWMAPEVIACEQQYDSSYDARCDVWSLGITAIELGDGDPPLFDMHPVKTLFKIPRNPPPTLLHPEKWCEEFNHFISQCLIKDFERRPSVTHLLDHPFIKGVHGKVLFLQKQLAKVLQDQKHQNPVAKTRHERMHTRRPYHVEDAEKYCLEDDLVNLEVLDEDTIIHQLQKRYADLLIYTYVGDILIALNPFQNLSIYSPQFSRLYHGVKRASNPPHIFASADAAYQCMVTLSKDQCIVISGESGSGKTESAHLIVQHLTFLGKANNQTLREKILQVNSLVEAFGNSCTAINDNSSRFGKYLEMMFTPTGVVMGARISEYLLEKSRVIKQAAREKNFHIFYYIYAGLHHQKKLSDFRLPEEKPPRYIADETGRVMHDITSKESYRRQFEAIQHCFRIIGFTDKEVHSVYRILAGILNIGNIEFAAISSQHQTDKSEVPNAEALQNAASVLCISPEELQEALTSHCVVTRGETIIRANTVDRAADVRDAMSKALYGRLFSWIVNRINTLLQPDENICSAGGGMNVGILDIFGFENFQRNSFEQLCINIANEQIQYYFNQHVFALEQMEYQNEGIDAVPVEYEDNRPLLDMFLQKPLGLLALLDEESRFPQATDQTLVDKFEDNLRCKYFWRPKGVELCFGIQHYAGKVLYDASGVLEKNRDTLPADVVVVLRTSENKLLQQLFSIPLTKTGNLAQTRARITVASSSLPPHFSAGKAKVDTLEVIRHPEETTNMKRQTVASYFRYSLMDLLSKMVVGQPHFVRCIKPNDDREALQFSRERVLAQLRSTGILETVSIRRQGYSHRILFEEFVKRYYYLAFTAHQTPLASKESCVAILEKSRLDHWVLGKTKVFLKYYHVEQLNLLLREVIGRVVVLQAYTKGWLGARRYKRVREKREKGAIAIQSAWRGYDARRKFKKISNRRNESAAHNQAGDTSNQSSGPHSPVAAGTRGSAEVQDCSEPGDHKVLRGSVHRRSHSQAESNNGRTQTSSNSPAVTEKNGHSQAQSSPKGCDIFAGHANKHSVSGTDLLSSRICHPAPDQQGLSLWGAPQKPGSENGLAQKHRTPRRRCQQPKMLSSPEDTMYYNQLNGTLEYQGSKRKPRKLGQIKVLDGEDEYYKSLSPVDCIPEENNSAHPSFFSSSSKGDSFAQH
The experiment in a line: Inhibition of human recombinant MYO3B at 500 nM in presence of ATP by radiometric assay relative to control.

The target in assay [3] is T2, Activin receptor type-1B (Homo sapiens) (UniProt P36896).
T2 sequence (whole entry): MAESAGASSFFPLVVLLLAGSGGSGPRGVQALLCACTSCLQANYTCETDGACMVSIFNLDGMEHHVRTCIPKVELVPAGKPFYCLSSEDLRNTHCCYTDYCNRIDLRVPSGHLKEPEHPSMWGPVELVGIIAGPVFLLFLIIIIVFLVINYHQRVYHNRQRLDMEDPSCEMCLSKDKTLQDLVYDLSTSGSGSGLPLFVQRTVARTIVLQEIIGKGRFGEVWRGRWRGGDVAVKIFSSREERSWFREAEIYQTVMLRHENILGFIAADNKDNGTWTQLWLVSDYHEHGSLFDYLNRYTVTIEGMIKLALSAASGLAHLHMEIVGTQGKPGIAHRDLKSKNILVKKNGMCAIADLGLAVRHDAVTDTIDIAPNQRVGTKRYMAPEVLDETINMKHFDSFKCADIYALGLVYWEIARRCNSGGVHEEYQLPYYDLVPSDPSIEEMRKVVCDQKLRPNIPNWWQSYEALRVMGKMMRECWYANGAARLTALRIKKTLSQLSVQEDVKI
The assay is described as follows: Inhibition of human recombinant ALK4 at 500 nM in presence of ATP by radiometric assay relative to control. In outline: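 Panel of 327 recombinant human kinases, each assayed in vitro by radiometric activity assay in duplicate at a single inhibitor concentration per compound, chosen with reference to its ULK1 inhibition. Activity remaining was expressed as percent of vehicle control, and percent inhibition was calculated as 100 minus percent activity remaining.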

Assay [4] has as its target Tyrosine-protein kinase Lck (Homo sapiens) (UniProt P06239). The assay is described as follows: Inhibition of human recombinant LCK at 500 nM related to control ULK1.
The target in assay [5] is T3, Cytoplasmic tyrosine-protein kinase BMX (Homo sapiens) (UniProt P51813).
T3 sequence (whole entry): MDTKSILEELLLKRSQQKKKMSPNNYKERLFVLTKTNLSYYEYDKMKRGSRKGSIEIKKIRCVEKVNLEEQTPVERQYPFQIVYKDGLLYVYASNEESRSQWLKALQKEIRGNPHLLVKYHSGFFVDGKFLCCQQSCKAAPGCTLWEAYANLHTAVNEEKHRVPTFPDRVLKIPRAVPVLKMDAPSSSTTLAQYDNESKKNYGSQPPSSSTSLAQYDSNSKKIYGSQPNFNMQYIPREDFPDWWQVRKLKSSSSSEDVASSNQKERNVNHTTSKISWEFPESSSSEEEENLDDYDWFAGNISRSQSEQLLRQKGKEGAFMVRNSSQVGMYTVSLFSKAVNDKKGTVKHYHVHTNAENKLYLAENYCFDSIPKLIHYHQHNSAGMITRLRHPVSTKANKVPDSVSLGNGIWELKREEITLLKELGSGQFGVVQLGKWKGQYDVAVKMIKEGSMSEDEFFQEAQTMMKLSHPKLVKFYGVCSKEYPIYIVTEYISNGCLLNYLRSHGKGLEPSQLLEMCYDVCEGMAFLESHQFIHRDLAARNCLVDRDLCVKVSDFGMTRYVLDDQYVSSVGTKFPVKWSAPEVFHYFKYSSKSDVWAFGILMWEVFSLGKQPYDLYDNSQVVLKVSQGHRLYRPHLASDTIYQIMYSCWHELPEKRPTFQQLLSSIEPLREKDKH
The assay is described as follows: Inhibition of human recombinant BMX at 15 nM related to control ULK1.

Assay [6] addresses Vascular endothelial growth factor receptor 2 (Homo sapiens) (UniProt P35968). The experiment in a line: Inhibition of human recombinant KDR at 15 nM related to control ULK1.

Chain of PAS domain-containing serine/threonine-protein kinase (Homo sapiens) (Q96RG2 whole entry, the tested form may be a part): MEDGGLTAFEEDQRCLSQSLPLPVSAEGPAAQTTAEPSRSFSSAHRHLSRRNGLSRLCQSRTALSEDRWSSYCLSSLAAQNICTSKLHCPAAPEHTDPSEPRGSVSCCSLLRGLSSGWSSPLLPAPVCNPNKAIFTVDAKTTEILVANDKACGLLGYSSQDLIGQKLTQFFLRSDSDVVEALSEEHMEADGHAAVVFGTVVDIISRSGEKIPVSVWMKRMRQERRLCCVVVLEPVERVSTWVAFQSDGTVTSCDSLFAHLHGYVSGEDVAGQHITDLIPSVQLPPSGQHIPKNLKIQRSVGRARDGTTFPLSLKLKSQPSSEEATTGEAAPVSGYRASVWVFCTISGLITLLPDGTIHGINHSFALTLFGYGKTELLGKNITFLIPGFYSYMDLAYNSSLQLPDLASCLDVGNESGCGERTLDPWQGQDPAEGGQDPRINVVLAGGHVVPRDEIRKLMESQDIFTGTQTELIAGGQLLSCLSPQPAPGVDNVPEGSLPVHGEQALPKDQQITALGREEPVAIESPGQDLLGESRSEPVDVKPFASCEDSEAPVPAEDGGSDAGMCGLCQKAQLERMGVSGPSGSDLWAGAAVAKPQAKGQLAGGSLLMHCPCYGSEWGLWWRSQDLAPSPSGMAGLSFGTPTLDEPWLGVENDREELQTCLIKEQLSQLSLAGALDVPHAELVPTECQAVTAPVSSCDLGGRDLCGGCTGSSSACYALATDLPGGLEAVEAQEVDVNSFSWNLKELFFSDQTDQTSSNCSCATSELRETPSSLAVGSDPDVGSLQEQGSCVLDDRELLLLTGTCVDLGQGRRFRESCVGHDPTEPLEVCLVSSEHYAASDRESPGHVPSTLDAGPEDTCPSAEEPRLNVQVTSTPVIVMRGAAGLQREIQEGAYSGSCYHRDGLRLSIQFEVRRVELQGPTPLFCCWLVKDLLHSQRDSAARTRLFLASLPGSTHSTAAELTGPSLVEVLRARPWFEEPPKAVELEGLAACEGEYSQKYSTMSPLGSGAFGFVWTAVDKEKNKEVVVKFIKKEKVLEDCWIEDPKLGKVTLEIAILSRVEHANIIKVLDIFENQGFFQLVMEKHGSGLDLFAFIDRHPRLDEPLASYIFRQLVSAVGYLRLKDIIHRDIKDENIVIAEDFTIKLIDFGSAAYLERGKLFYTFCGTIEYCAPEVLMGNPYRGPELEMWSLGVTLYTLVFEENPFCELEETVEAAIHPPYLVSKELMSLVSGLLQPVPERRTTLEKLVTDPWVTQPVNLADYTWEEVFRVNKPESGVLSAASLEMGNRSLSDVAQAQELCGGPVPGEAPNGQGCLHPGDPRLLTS
Chain of Vascular endothelial growth factor receptor 2 (Homo sapiens) (P35968 whole entry): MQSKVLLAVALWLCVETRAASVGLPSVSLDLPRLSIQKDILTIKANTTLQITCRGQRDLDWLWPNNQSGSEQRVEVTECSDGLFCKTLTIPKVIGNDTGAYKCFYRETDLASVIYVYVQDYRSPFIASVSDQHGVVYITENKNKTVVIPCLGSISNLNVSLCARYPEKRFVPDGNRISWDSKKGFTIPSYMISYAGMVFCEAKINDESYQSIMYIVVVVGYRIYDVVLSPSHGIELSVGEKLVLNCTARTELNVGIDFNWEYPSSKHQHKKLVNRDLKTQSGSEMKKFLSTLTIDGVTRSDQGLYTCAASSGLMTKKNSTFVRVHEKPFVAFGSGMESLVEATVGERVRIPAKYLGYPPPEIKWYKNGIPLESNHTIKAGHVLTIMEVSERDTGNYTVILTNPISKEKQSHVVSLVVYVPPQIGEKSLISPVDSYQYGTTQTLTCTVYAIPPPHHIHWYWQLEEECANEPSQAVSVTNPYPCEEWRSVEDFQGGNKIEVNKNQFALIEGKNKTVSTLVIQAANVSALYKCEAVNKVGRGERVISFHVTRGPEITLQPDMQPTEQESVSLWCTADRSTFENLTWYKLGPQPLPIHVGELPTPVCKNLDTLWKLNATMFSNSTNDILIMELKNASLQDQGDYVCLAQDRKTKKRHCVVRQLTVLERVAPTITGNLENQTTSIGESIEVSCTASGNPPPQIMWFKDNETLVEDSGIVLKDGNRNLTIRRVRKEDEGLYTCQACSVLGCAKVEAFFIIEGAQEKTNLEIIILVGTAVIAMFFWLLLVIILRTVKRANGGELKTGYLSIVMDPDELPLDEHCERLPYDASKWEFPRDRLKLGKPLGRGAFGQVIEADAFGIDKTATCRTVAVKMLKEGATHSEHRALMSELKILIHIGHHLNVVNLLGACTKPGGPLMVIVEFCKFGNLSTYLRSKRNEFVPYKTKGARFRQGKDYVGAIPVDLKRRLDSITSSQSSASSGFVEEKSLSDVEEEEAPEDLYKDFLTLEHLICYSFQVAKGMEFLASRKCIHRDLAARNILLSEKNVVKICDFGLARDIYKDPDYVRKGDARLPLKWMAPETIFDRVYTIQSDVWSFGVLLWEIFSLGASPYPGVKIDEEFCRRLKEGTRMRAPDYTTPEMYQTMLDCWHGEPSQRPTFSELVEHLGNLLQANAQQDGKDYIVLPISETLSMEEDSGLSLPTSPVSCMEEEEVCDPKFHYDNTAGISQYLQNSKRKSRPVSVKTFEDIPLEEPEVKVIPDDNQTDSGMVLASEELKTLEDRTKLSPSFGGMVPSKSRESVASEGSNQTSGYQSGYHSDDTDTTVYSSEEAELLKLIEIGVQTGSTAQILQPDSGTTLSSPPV
Chain of Tyrosine-protein kinase Lck (Homo sapiens) (P06239 2-509 limits assumed): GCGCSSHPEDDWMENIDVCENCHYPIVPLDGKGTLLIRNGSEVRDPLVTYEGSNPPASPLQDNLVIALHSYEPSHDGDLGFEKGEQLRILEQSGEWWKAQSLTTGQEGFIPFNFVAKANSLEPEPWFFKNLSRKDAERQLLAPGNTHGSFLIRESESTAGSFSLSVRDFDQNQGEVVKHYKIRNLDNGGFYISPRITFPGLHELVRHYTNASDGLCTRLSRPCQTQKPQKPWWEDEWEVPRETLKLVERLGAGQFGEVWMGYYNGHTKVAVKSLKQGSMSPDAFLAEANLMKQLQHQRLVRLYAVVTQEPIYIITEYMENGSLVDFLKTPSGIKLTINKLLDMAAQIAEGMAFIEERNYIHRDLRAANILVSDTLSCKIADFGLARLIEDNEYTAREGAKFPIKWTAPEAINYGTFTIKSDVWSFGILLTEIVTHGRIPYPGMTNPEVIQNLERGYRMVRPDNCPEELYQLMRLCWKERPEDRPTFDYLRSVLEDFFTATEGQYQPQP

The inhibition is the percentage by which the read-out fell short of the control. Turning to `CNC(=O)c1ccccc1Oc1nc(Nc2cc(OC)c(OC)c(OC)c2)ncc1Br`, the fold change (FC) in assay [1] worked out at 0.14; in assay [4] it was 0.18. For the same compound, the inhibition was found to be 11% in assay [2] and 15% in assay [3].

For `CC(C)[C@H](NC(=O)c1cc(-c2cnn3cc(-c4ccc(OCCN5CCCCC5)cc4)cnc23)cs1)C(F)(F)F`, the fold change (FC) came to 0.07 in assay [5] and 0.23 in assay [6].
